Laboratory results: ChEMBL document CHEMBL1649062, “Integration of lead optimization with crystallography for a membrane-bound ion channel target: discovery of a new class of AMPA receptor positive allosteric modulators” (J Med Chem, 2011)
pEC50, pIC50: −log10 of the molar value. In brackets after ≈: the same amount, converted by molar mass.

What was measured:
[1] = Distribution coefficient, log D of the compound; assay type: physicochemical; conditions: octanol/water
[2] = Kinetic solubility of the compound in phosphate buffered saline of pH 7.4; assay type: physicochemical
Outline: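 Kinetic solubility: 10 mM DMSO stock, 5 μL diluted to 100 μL with pH 7.4 phosphate-buffered saline, equilibrated 1 h at room temperature, filtered, filtrate quantified by calibrated flow-injection chemiluminescent nitrogen detection.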

Glutamate receptor 2 [3] = biological target: T1, Glutamate receptor 2 (Homo sapiens, UniProt P42262); experiment: Allosteric modulation of human recombinant GluA2 receptor flip isoform expressed in HEK293 cells assessed as potentiation of glutamate-induced calcium influx by Fluo-4/FLIPR method; assay type: cell-based
T1 sequence (P42262 whole entry, canonical isoform): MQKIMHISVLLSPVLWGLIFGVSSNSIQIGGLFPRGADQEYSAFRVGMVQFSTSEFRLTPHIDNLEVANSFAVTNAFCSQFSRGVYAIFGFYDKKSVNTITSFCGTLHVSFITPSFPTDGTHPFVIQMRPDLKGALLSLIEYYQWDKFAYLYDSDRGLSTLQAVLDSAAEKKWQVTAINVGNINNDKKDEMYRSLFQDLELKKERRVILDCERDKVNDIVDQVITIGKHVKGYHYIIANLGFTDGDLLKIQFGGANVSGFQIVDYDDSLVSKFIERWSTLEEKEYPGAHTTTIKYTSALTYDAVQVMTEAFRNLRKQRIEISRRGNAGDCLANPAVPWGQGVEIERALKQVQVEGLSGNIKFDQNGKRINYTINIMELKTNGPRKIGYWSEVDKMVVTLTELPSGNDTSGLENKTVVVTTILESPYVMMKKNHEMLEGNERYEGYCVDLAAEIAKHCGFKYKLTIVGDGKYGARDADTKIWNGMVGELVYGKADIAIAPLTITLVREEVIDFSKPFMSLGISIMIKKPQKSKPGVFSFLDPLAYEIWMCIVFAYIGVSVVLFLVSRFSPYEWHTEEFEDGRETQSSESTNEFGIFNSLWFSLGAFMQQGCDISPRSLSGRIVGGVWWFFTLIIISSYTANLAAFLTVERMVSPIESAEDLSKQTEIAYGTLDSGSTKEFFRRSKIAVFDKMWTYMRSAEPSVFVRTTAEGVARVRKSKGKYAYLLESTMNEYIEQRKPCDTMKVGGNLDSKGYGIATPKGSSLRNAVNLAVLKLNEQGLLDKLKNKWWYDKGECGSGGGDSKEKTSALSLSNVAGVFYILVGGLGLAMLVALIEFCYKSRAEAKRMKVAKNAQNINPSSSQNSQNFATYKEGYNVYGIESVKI
Outline: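 Stable GluA2 flip (unedited) cell line grown in DMEM/F12 with 10% FBS and seeded to confluence 2-3 days before use. Cells washed in HEPES buffer (pH 7.3) and loaded with 2 μM Fluo-4 AM for 60 min at room temperature. On FLIPR, compound was added 5 min before 100 μM glutamate. pEC50 and asymptotic maximum are relative to the maximal response to cyclothiazide, n ≥ 3.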

Glutamate receptor 2 [4] = biological target: T1, Glutamate receptor 2; experiment: Allosteric modulation of human recombinant GluA2 receptor flip isoform expressed in HEK293 cells assessed as potentiation of glutamate-induced calcium influx by Fluo-4/FLIPR method relative to cyclothiazide; assay type: cell-based
Outline: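 Stable GluA2 flip (unedited) cells seeded to confluence 2-3 days before assay; washed in HEPES buffer (145 NaCl, 5 KCl, 2 CaCl2, 1 MgCl2, 5.5 glucose, pH 7.3), loaded with 2 μM Fluo4-AM 60 min at room temperature. FLIPR dual addition: compound 5 min before 100 μM glutamate; fluorescence rise expressed against maximal cyclothiazide response, fitted pEC50 and Asym max; n ≥ 3.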

Cytochrome P450 2D6 = Cytochrome P450 2D6 (Homo sapiens, UniProt P10635); experiment: Inhibition of human CYP2D6 by fluorescence assay; assay type: ADME
Chain of Cytochrome P450 2D6 (P10635 whole entry): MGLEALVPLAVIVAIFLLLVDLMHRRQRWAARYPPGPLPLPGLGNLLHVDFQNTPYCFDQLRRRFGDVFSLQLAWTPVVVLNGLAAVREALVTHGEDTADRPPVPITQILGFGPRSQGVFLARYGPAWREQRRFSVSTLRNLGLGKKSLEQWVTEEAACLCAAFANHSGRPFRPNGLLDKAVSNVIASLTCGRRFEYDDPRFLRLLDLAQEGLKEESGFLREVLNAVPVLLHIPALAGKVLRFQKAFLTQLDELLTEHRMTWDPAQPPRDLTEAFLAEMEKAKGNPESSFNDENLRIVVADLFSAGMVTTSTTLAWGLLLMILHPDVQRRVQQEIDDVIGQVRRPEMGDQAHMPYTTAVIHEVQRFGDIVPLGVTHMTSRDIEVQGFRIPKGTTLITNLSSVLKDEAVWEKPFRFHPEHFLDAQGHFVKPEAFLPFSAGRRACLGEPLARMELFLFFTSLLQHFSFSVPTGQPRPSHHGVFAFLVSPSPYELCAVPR
Outline: (§1)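 Recombinant human CYP bactosomes (0.1 mg/mL) in 50 mM potassium phosphate pH 7.4, preincubated 10 min at 37 °C with test compound (0.1-10 μM, 7 concentrations) and fluorogenic substrate. Substrates: ethoxyresorufin 0.5 μM (1A2), FCA 50 μM (2C9), BMC 10 μM (2C19), MMC 10 μM (2D6), DEF 1 μM or 7-BQ 25 μM (3A4). Reaction started with NADPH regenerating system; metabolite formation read over 10 min. IC50 from percent of control rate; miconazole control; triplicate.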

Cytochrome P450 2C9 = Cytochrome P450 2C9 (Homo sapiens, UniProt P11712); experiment: Inhibition of human CYP2C9 by fluorescence assay; assay type: ADME; outline: as §1
Chain of Cytochrome P450 2C9 (P11712 whole entry): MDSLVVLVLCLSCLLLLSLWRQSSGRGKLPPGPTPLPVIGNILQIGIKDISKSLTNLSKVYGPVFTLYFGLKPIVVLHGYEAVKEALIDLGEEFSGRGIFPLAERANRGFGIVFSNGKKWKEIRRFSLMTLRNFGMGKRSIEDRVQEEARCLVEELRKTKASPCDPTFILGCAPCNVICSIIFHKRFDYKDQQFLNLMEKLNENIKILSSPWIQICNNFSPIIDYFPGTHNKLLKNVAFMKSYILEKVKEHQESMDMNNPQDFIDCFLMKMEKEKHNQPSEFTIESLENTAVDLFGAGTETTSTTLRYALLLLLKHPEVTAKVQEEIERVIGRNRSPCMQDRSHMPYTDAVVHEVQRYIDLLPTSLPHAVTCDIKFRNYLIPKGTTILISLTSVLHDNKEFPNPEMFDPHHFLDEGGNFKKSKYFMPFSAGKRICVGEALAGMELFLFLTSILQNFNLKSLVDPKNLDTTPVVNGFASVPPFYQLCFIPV

[5] = Apparent permeability of the compound; assay type: ADME; conditions: not told
Outline: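 Artificial membrane permeability: donor holds 10 mM sample in pH 7.05 phosphate buffer with 0.5% hydroxypropylcyclodextrin. Membrane is 1.8% phosphatidylcholine and 1% cholesterol in decane. Donor and acceptor concentrations measured by LCMS after 3 h at room temperature; permeability expressed in nm/s.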

Cytochrome P450 1A2 = biological target: T2, Cytochrome P450 1A2 (Homo sapiens, UniProt P05177); experiment: Inhibition of human CYP1A2 by fluorescence assay; assay type: ADME; outline: as §1
T2 sequence (P05177 whole entry): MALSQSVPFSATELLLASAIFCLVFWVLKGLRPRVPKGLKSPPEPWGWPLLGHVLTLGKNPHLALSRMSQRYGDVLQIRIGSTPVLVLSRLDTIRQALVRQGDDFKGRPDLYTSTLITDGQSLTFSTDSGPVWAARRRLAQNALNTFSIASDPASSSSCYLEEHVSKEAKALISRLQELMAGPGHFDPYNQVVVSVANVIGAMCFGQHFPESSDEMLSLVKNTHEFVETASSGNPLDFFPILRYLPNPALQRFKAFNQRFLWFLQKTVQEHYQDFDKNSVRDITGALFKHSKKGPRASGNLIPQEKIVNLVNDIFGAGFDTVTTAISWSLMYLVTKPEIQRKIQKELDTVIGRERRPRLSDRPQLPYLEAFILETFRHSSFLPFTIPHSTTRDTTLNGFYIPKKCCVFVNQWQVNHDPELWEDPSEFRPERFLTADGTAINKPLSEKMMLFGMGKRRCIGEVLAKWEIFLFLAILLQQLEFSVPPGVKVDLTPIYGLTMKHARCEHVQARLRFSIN

[6] = Clearance in rat at 3 mg/kg, po; assay type: ADME, organism-based; set-up: dose 3 mg/kg, route oral; conditions: in vivo
Outline: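 Rats dosed orally at 3 mg/kg; blood sampled via the hepatic portal vein and heart. Estimated clearance derived from in vivo hepatic extraction, taking rat liver blood flow as 85 (mL/min)/kg.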

[7] = AUC ( 0 to t) in rat at 3 mg/kg, po; assay type: ADME, organism-based, Plasma; set-up: dose 3 mg/kg, route oral; conditions: plasma
in vivo = conditions: rat, brain, po, 3 mg/kg
[8] = Cmax in rat at 3 mg/kg, po; assay type: ADME, organism-based; set-up: dose 3 mg/kg, route oral; conditions: in vivo
[9] = Plasma protein binding in rat at 3 mg/kg, po; assay type: ADME, organism-based; set-up: dose 3 mg/kg, route oral; conditions: read-out: PPB (converted)
[10] = Inhibition of human CYP450 by fluorescence assay; assay type: ADME
Outline: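 Recombinant human CYP1A2, 2C9, 2C19, 2D6 and 3A4 bactosomes (0.1 mg/mL protein) preincubated 10 min at 37 °C in 50 mM potassium phosphate pH 7.4 with test compound (0.1–10 μM, methanol 3–4.5% final) and fluorogenic probe: ethoxyresorufin 0.5 μM (1A2), FCA 50 μM (2C9), BMC 10 μM (2C19), MMC 10 μM (2D6), DEF 1 μM or 7-BQ 25 μM (3A4). NADPH-regenerating system added; fluorescent metabolite read 10 min; rate as % control; IC50 fitted; triplicate.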

Brain = experiment: Brain tissue binding in rat at 3 mg/kg, po; assay type: ADME, organism-based; set-up: dose 3 mg/kg, route oral; conditions: in vivo
Cytochrome P450 2C19 = Cytochrome P450 2C19 (Homo sapiens, UniProt P33261); experiment: Inhibition of human CYP2C19 by fluorescence assay; assay type: ADME; outline: as §1
Chain of Cytochrome P450 2C19 (P33261 whole entry): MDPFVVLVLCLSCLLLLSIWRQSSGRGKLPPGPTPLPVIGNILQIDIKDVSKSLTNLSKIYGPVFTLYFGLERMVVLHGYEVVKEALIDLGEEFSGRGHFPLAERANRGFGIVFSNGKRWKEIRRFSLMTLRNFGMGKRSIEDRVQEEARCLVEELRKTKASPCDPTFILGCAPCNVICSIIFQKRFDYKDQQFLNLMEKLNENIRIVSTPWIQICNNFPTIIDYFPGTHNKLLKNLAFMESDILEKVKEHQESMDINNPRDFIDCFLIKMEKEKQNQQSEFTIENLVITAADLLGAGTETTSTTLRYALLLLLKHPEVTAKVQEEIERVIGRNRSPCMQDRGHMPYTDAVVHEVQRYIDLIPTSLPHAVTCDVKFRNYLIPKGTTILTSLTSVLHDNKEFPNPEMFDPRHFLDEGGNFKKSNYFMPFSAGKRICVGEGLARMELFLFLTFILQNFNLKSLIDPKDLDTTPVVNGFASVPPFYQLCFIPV

Cytochrome P450 3A4 = Cytochrome P450 3A4 (Homo sapiens, UniProt P08684); experiment: Inhibition of human CYP3A4 by fluorescence assay; assay type: ADME; outline: as §1
Chain of Cytochrome P450 3A4 (P08684 whole entry): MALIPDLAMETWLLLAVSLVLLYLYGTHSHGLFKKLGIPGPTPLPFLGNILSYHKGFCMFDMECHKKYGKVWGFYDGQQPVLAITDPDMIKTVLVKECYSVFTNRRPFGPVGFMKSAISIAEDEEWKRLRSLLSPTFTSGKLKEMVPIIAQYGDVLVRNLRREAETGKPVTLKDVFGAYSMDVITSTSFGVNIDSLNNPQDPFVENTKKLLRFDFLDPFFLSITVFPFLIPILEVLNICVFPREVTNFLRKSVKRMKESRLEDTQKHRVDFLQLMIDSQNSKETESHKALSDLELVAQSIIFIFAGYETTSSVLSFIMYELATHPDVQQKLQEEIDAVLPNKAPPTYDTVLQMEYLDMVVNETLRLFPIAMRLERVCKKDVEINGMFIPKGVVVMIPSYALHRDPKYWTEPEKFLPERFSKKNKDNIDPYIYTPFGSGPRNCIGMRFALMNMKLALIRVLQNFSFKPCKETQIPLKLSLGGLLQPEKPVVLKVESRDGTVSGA

Structure (SMILES)	logD [1]	solubility kinetic [2]	pEC50 (Glutamate receptor 2 [3])	Activity (Glutamate receptor 2 [4])	pIC50 (Cytochrome P450 2D6)	pIC50 (Cytochrome P450 2C9)	Papp [5]	pIC50 (Cytochrome P450 1A2)	CL/F [6]	AUC(0-t) [7]	Kp (in vivo)	Cmax [8]	fraction unbound [9]	pIC50 [10]	Brain tissue binding (% bound) (Brain)	pIC50 (Cytochrome P450 2C19)	pIC50 (Cytochrome P450 3A4)
O=C(c1ccc(-n2nc(C(F)(F)F)c3c2CCCC3)cc1)N1CCCCC1	1.6	16 µg/mL (≈ 42.4 µM)	< 4.00	100%													
CCCCN(C)C(=O)c1ccc(-n2nc(C(F)(F)F)c3c2CCCC3)cc1	3.2	65 µg/mL (≈ 171 µM)	4.80	86%	5.10	5.22											
O=C1CCCN1Cc1ccc(-n2nc(C(F)(F)F)c3c2CCCC3)cc1F	3.3	88 µg/mL (≈ 231 µM)	6.00	112%		5.05	42 ×10⁻⁶ cm/s	5.70	47 mL/min/kg	331 ng·h/mL	1.3	167 ng/mL	0.011				
O=S(=O)(NCc1ccc(-n2nc(C(F)(F)F)c3c2CCCC3)cc1)C1CC1	3.2	12 µg/mL (≈ 30 µM)	5.00	112%										< 5.00			
O=C1CCCN1Cc1ccc(-n2nc(C(F)(F)F)c3c2CCCC3)cc1	2.4	110 µg/mL (≈ 303 µM)	6.00	132%		5.30		6.00	54 mL/min/kg	231 ng·h/mL	1.4	121 ng/mL	0.016		99.4%		
O=C(C(F)c1ccc(-n2nc(C(F)(F)F)c3c2CCCC3)cc1)N1CCCC1 (stereo not drawn)	3.4	124 µg/mL (≈ 314 µM)	4.50	98%										< 5.00			
O=C(N1CCCC1)C1(c2ccc(-n3nc(C(F)(F)F)c4c3CCCC4)cc2)CC1	3.8	31 µg/mL (≈ 76.8 µM)	4.50	37%		6.52										5.15	5.22
CC(=O)Cc1ccc(-n2nc(C(F)(F)F)c3c2CCCC3)cc1	3	44 µg/mL (≈ 137 µM)	5.40	111%	≥ 6.00	≥ 6.00		≥ 6.00						≥ 6.00		5.70	≥ 6.00
CS(=O)(=O)c1ccc(-n2nc(C(F)(F)F)c3c2CCCC3)cc1	3.4	13 µg/mL (≈ 37.8 µM)	4.50	83%	5.22			5.40									
O=C(N1CCCC1)C(F)(F)c1ccc(-n2nc(C(F)(F)F)c3c2CCCC3)cc1	3.4	124 µg/mL (≈ 300 µM)	4.70	94%		5.40											
CC(C(=O)N1CCCC1)c1ccc(-n2nc(C(F)(F)F)c3c2CCCC3)cc1 (stereo not drawn)	2.3	59 µg/mL (≈ 151 µM)	4.60	81%		6.00		5.22									
O=C(Cc1ccc(-n2nc(C(F)(F)F)c3c2CCCC3)cc1)NC1CCCC1			4.20	100%	5.10	6.70											6.15
